Results from publication PMC5217177 (Journal of natural products, 2016).
Entries after “also recorded” stand apart in the source; their conditions may differ.

What was measured:
[1] = tested on: Saccharomyces cerevisiae ATCC 204508; test: MIC determination, broth dilution in 96-well plates; format: cell-based; details: YAPD medium, 28–37 °C, 16–48 h, OD600 read-out, max conc ~10 μg/mL
How it was run: (§1)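 Starter cultures were grown 16 h at 37 °C and 250 rpm, then diluted in medium to OD600 ~0.1. Test compound was serially diluted in DMSO, with DMSO alone as the negative control. Positive controls were kanamycin for the bacteria and amphotericin B for the yeast. Plates were shaken at 160 rpm during incubation. OD600 was normalized to vehicle wells, and the lowest inhibitory concentration was taken as the MIC.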

[2] = tested on: Escherichia coli ATCC 12435; test: as above; format: cell-based; details: LB medium, 28–37 °C, 16–48 h, OD600 read-out, max conc ~10 μg/mL
How it was run: as §1

[3] = tested on: Salmonella enterica ATCC 10708; test: as above; format: cell-based; details: nutrient broth, 28–37 °C, 16–48 h, OD600 read-out, max conc ~10 μg/mL
How it was run: as §1

[4] = tested on: Bacillus subtilis ATCC 6633; test: as above; format: cell-based; details: LB medium, 28–37 °C, 16–48 h, OD600 read-out, max conc ~10 μg/mL
How it was run: as §1

[5] = tested on: S. aureus and B. subtilis; details: cited from earlier work
[6] = tested on: two human cancer cell lines; test: Cytotoxicity, comparison across PC3 and A549; format: cell-based; details: PC3 and A549, 48 h
[7] = Stability under acidic conditions; format: physicochemical; details: observed during HPLC purification with TFA; UV/Vis monitoring
Gram-positive strains = test: Antibacterial activity, comparisons across the tested strains; format: cell-based; details: from MIC of Table 3

Row | Substance | MIC, S. cerevisae [1] [µg/mL] | MIC, E. coli [2] [µg/mL] | MIC, S. enterica [3] [µg/mL] | MIC, B. subtilis [4] [µg/mL] | antibacterial activity based on zones of inhibition [5] | fold change in EC50 compared to actinomycin D (less potent) [6] | stability under acidic conditions [7] | fold more potent than actinomycin Y3 (antibacterial) (Gram-positive strains) [fold]
1 | actinomycin Y3 | >9.33 | >9.33 | >9.33 | >9.33 |  |  |  | 
2 | actinomycin Y4 | >9.32 | >9.32 | >9.32 | >9.32 |  |  |  | 
3 | actinomycin Y5 |  |  |  |  | modest antibacterial activity |  |  | 
4 | actinomycin Y6 [Compound 1] | 9.46 | >9.46 | >9.46 | 0.59 |  | 278–355 fold | not stable under acidic conditions; also recorded: unstable under acidic condition | ≥ 9
